Screens (PubChem)
miR-122 sensor: miR-122 Renilla sensor signal increase in Huh7, primary screen, miR-122 inhibitor project, cell-based, single point, plate reader. Huh7 miR-122 Renilla luciferase sensor, 48 h; neutral wells = 0, positive control = 100. AID 602342, 2012. activation (reporter increase), % at 12.5 µM. actives 0.3% (n = 340,000);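 active = mean replicate activation score at least 90 and every replicate individually at or above 90; inconclusive = only one of the two criteria met; inactive = neither criterion met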;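 also: higher luciferase means less miR-122 activity so hits act as miR-122 inhibitors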
HIV Env fusion: inhibitors of HIV-1 Env-driven cell-cell fusion, primary screen, HeLa-JRFL effector, CEM21 target cells, luciferase. AID 651610, 2012. actives 1.1% (n = 360,000). inhibition, % at 12.3 µM;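 active = mean replicate inhibition score of at least 50 and every replicate individually at or above 50; inconclusive = only one of the two criteria met; inactive = mean below 50 and not all replicates reaching 50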;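 also: 0% = plate neutral controls and 100% = maraviroc near 300 nM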
Rtt109 HAT inh: inhibitors of C. albicans Rtt109/Vps75 HAT, primary screen, biochemical, ThioGlo CoA-SH fluorescence, plate reader; purified Rtt109/Vps75, 4 h; inhibition, % at 34.9 µM; actives 0.16% (n = 330,000); Histone acetyltransferase RTT109 (Candida albicans (strain SC5314 / ATCC MYA-2876)), …;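 active = inhibition of at least 50% in every replicate; inconclusive = best replicate reaches 50% inhibition but some replicates fall short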
Target sequence (Q5AAJ8 whole entry, looked up): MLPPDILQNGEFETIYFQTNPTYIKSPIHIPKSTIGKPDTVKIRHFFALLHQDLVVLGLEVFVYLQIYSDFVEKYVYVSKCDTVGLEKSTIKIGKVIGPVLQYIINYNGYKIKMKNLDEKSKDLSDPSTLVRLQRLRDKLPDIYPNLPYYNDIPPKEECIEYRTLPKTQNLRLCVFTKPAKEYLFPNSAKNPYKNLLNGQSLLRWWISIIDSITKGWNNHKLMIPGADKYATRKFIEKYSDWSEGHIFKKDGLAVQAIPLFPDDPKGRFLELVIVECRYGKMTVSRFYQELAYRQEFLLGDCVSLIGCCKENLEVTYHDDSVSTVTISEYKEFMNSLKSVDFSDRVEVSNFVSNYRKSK
Cneo AK release: Cryptococcus neoformans cell lysis inducers, primary screen, AK release luminescence, single concentration | C. neoformans lysis, adenylate kinase release luminescence, 4 h; normalised: neutral wells 0, clomiphene wells 100 | AID 651654, 2012 | lysis activity, % at 15 µM | actives 0.2% (n = 360,000);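 active = mean lysis activity across replicates of at least 80%, whatever share of replicates individually reach that level; inactive = mean lysis activity below 80%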
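Material – Cryptococcus neoformans yeast cells · Quantity – 5 × 10^6 yeast cells/mL · Buffer or medium – YPD medium · Compound – single dose · Timing – 4 h static compound exposure, 37 °C, read 1 h post-reagent · Signal – adenylate kinase release luminescence · Read-out basis – lysis from increased AK signal · Benchmarks – Clomiphene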
INS-1E GSIS act: GLuc luminescence reporter in INS-1E cells, primary screen for activators of glucose-dependent secretion of insulin | INS-1E GLuc reporter insulin secretion, 2-3 h | activation, % at 16.6 µM | AID 743287, 2014 | actives 0.61% (n = 370,000);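 active = lowest replicate activation of at least 40%, so every replicate reaches that level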;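 also: 0% = median of neutral control wells and 100% = median of IBMX positive control wells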
dFosB act: activators of delta FosB homodimer, primary screen, biochemical, fluorescence polarization, TAMRA-CDK5 oligo, single point | activation, % at 25 µM | AID 493131, 2011 | actives 0.99% (n = 340,000) | purified delta FosB; percent of positive-control signal above neutral wells;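 active = mean activation above about 17%, with every replicate also reaching it, limit read from the data, passing the limit was not always enough; inconclusive = only one of the two conditions met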
* hit, by the source's call; ! = not confirmed by another sample; [ ] = another dose, or the depositor's remark. Compounds with a hit are over-represented: about 2.4% of the library has one in this group of screens.

What do the screens show for `C[C@@H]1CN([C@@H](C)CO)C(=O)c2cccc(NS(=O)(=O)c3ccc(F)cc3)c2O[C@H]1CN(C)S(=O)(=O)c1ccc(Cl)cc1`?
miR-122 sensor: -4.2[16.7 µM]; HIV Env fusion: 4.3[16.7 µM]; Cneo AK release: 109.7*; INS-1E GSIS act: 19.5

Results for CN1C(=O)c2cc(NC(=O)Nc3ccccc3)ccc2OC[C@@H]2O[C@H](CC(=O)NC3CCC3)CC[C@@H]21 ?
miR-122 sensor: 10.9[16.7 µM]; HIV Env fusion: 8.8[16.7 µM]; Cneo AK release: 0.6; INS-1E GSIS act: -4.0

Results for C[C@H]1CN([C@@H](C)CO)C(=O)Cc2cc(NC(=O)CCCCCC(=O)Nc3ccccc3N)ccc2O[C@@H]1CN(C)Cc1ccc(Oc2ccccc2)cc1 ?
miR-122 sensor: -7.6[16.7 µM]; HIV Env fusion: 20.5[16.7 µM]; Cneo AK release: -1.5; INS-1E GSIS act: 14.0

What do the screens show for `CCCCCCCCOC(=O)C1=C(C)Nc2nnnn2C1c1cccs1` (configuration not stated)?
miR-122 sensor: 7.5; HIV Env fusion: 25.7; Rtt109 HAT inh: 12.8; Cneo AK release: 2.5; INS-1E GSIS act: 42.6*; dFosB act: 9.7

What do the screens show for `Cc1noc(C)c1NC(=O)N(C)C[C@H]1Oc2c(NS(=O)(=O)c3ccc(Cl)cc3)cccc2C(=O)N([C@@H](C)CO)C[C@@H]1C`?
miR-122 sensor: 0.3[16.7 µM]; HIV Env fusion: 2.6[16.7 µM]; Cneo AK release: -5.8; INS-1E GSIS act: 0.8

Results for O=[N+]([O-])c1ccc(COc2ccc(-c3[nH]ncc3-c3ccc(Cl)cc3)c(O)c2)cc1 ?
miR-122 sensor: -21.7; Rtt109 HAT inh: 2.6; Cneo AK release: -1.8; INS-1E GSIS act: 41.2*; dFosB act: 2.7

How did O=S(Cc1ccc(Br)cc1)Cc1nnc(SCc2ccc(Cl)cc2)n1-c1ccccc1 (configuration not stated) do in these assays?
miR-122 sensor: 2.6; HIV Env fusion: 65.4*; Rtt109 HAT inh: 2.0; Cneo AK release: 0.7; dFosB act: -7.7

How did C[C@H](CO)N1C[C@H](C)[C@H](CN(C)S(=O)(=O)c2ccccc2)Oc2c(NC(=O)C3CCOCC3)cccc2C1=O do in these assays?
miR-122 sensor: 25.8[16.7 µM]; Cneo AK release: 44.0; INS-1E GSIS act: 7.6

How did O=C(NC(c1ccc(F)cc1)c1ccc2ccccc2n1)C1CCN(Cc2cccc(C(F)(F)F)c2)CC1 (configuration not stated) do in these assays?
miR-122 sensor: -18.5; HIV Env fusion: 74.6*; Cneo AK release: 7.8

What do the screens show for `COc1ccccc1C(=O)NC(=S)Nc1ccc2[nH]c(=O)[nH]c2c1`?
miR-122 sensor: -6.0; HIV Env fusion: -0.9; Rtt109 HAT inh: 2.7; Cneo AK release: 0.1; INS-1E GSIS act: 44.5*; dFosB act: -7.3

How did CCC(C)Oc1cc(-c2ccnc(Nc3cccc(Cl)c3)n2)ccn1 (configuration not stated) do in these assays?
HIV Env fusion: 66.3*; Rtt109 HAT inh: -5.4; Cneo AK release: -1.7; INS-1E GSIS act: -11.1; dFosB act: 2.0

What do the screens show for `CC1CCC(C(C)C)C(OC(=O)Cn2c(-c3ccc(Br)cc3)[n+](C)c3ccccc32)C1` (configuration not stated)?
miR-122 sensor: -2.0; HIV Env fusion: 58.1*!; Rtt109 HAT inh: inconclusive; Cneo AK release: -0.1; INS-1E GSIS act: 275.3*; dFosB act: -6.9

How did COc1ccccc1C(=O)NNC(=S)NC(=O)c1sc2ccccc2c1Cl do in these assays?
HIV Env fusion: 9.7; Rtt109 HAT inh: 3.7; INS-1E GSIS act: -15.1; dFosB act: -12.2

How did CN1C(=O)c2cc(NS(=O)(=O)c3ccc(F)cc3)ccc2OC[C@@H]2O[C@@H](CC(=O)NCC(F)(F)F)CC[C@@H]21 do in these assays?
miR-122 sensor: 2.5[16.7 µM]; Cneo AK release: 0.6; INS-1E GSIS act: -5.0

What do the screens show for `Fc1ccc(N2CCN(Cc3nnc(-c4ccccc4)o3)CC2)cc1`?
HIV Env fusion: 13.7; Rtt109 HAT inh: 4.0; INS-1E GSIS act: -5.5; dFosB act: -7.1

How did CCCC[n+]1c(C)sc2cc(OC)ccc21 do in these assays?
HIV Env fusion: 5.4; Rtt109 HAT inh: 185.4*; INS-1E GSIS act: 0.9; dFosB act: 1.1
